In test [1] the target is T1, Amyloid-beta precursor protein (Homo sapiens, UniProt P05067). As to the kind of experiment: Inhibition of amyloid beta (1 to 42) (unknown origin) aggregation at 100 uM incubated at 37 degC for 16 hrs by thioflavin T fluorescence assay. Put shortly: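 Aβ42 prepared at 40 μM in DMSO plus PBS (0.01 M, pH 6.6), mixed 2:1:1 with sample and 80 μM ThT stock. Shaken 15 min, incubated at 37 °C for 16 h, then ThT fluorescence read. Inhibition = (F0−Fi)/F0×100 against no-sample wells. Three independent experiments.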

In test [2] the target is T1, Amyloid-beta precursor protein. The test can be described thus: Inhibition of amyloid beta (1 to 42) (unknown origin) aggregation incubated at 37 degC for 16 hrs by thioflavin T fluorescence assay. Put shortly: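 Aβ42 at 40 μM (in DMSO/PBS pH 6.6), mixed 2:1:1 with sample and 80 μM ThT stock, shaken 15 min, then held at 37 °C for 16 h. Read by ThT fluorescence. IC50 measured only for samples with ≥60% inhibition: six concentrations, three independent experiments, mean % inhibition fitted to a four-parameter variable-slope log(inhibitor)–response curve.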

For test [3], the system named is Drosophila. As to the kind of experiment: Enhancement of short-term memory in Drosophila w1118 (isoCJ1) P35*H29.3 model of human Abeta42 transgenic Alzheimer's disease model assessed as increase in performance index at 100 uM fed to flies for 7 days by Pavlovian olfactory learning method. Type of test: functional, organism-based. In a few lines: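 Male flies: elav-GAL4c155 (P35) × UAS-Aβ42 (H29.3) F1, with 2U*H29.3 as normal controls. Newly hatched flies kept about 120 per vial and reared at 28 °C, 42% RH. Fed 100 μM (from 10 mM stock) in 50 μL daily for 4 h, days 2–8. Controls got matching DMSO. Pavlovian olfactory learning done in the dark at 24 °C, 70% RH. Read-out is performance index; two vials per PI.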

Active and inactive are the calls of the source. The rule behind the calls is not given here.

T1 sequence (P05067 whole entry): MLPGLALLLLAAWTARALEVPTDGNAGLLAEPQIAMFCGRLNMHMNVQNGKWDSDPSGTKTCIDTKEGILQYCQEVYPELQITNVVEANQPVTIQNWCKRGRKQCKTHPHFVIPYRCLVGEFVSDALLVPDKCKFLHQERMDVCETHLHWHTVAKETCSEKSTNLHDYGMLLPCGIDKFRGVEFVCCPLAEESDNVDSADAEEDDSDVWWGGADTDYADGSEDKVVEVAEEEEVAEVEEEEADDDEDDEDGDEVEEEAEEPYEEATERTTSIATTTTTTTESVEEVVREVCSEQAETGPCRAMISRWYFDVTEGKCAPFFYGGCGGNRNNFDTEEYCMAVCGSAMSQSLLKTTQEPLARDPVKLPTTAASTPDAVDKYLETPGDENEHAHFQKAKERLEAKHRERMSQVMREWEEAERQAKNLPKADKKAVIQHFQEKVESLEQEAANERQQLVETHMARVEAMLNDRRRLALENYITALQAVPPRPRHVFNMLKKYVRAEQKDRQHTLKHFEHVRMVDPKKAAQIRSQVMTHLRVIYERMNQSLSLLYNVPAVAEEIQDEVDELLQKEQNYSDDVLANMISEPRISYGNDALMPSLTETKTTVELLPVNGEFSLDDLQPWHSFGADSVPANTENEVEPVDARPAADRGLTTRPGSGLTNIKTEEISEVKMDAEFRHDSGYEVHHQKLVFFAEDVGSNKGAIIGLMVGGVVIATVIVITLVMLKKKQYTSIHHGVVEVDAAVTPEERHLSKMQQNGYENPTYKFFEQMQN

What is called inhibition is the share of the control response that was lost under treatment. Low values mean a weak effect, high ones a strong effect. What is called IC50 is the midpoint of a concentration-inhibition curve. `C[C@@]12C(=O)CC[C@H]1C1=C(C[C@H]2O)[C@@]2(C)CC[C@H](O)c3coc(c32)C1=O` had an inhibition in test [1] of 70.4%. In addition, in test [2], the IC50 was 43.5 µM. Moreover, in test [3], the outcome was Active.
`C[C@@]12c3ccc4c(c3C(=O)c3occ(c31)C(=O)C[C@H]2O)CCC4=O` [DEMETHOXYVIRIDIN] yielded an IC50 in test [2] of 13.4 µM.
As for `O=C(O[C@@H]1Cc2c(O)cc(O)cc2O[C@@H]1c1cc(O)c(O)c(O)c1)c1cc(O)c(O)c(O)c1` [EPIGALOCATECHIN GALLATE], in test [1], the inhibition came to 95.1%. Further, the IC50 in test [2] was 0.5 µM.
Take `C[C@]1(O)c2ccc3c(c2C(=O)c2occ(CCO)c21)CCC3=O`: the inhibition in test [1] was determined as 62.8%. In test [2], this compound displayed an IC50 of 34.3 µM. Further, the result in test [3] was Active.
`C[C@@]12c3ccc4c(c3C(=O)c3occ(c31)[C@@H](O)C[C@@H]2O)CCC4=O` yielded an inhibition in test [1] of 99%. The IC50 in test [2] stood at 10.1 µM. The outcome in test [3] was Active.
In test [1], `C[C@@]1(O)c2ccc3c(c2C(=O)c2occ([C@@H](O)CCO)c21)CCC3=O` gave an inhibition of 80.5%. The compound further returned an IC50 in test [2] of 71.9 µM. The result in test [3] was Active.
The compound `C[C@]12CCC(=O)c3coc(c31)C(=O)C1=C2[C@@H](O)C[C@]2(C)C(=O)CC[C@@H]12` returned an inhibition in test [1] of 98.8%. This compound also yielded an IC50 in test [2] of 1.2 µM. In test [3], the result was Active.
In test [1], `C[C@]1(O)c2ccc3c(c2C(=O)c2occ([C@@H](O)CCO)c21)CCC3=O` gave an inhibition of 63.5%. The same compound displayed an IC50 in test [2] of 95.9 µM. Further, in test [3], the outcome was Active.
As to `C[C@]12CC[C@H](O)c3coc(c31)C(=O)C1=C2[C@@H](O)C[C@]2(C)C(=O)CC[C@@H]12`, the inhibition in test [1] worked out at 54.6%. Further, in test [3], the outcome was Active.
Take `C[C@]1(O)c2ccc3c(c2C(=O)c2occ(CCCO)c21)CCC3=O`: the inhibition in test [1] amounted to 89.5%. Further, half-maximal inhibition in test [2] (IC50) required 28 µM. In addition, the result in test [3] was Active.

The values above are taken from ChEMBL document CHEMBL3580580, “Nodulisporiviridins A-H, Bioactive Viridins from Nodulisporium sp” (J Nat Prod, 2015).
